Measured values from ChEMBL document CHEMBL3608276, “Phenolic Compounds from the Leaves and Twigs of Osteomeles schwerinae That Inhibit Rat Lens Aldose Reductase and Vessel Dilation in Zebrafish Larvae” (J Nat Prod, 2015).

What was measured:
[1] = biological target: Aldo-keto reductase family 1 member B1 (Rattus norvegicus, UniProt P07943); experiment: Inhibition of Sprague-Dawley rat lense aldose reductase using DL-glyceraldehyde as substrate by spectrofluorometric analysis
Summary of the method: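 Crude enzyme from lenses of 8-week-old Sprague–Dawley rats (100–150 g), homogenized in 135 mM Na,K-phosphate pH 7.0 with 0.5 mM PMSF and 10 mM 2-mercaptoethanol; 100000g supernatant used. Reaction in 135 mM phosphate pH 7.0, 100 mM Li2SO4, 0.03 mM NADPH, 1 mM DL-glyceraldehyde at 37 °C, NADPH-started, HCl-stopped. NADP converted with NaOH/imidazole at 60 °C 10 min; fluorescence ex 360/em 460 nm. IC50 from log-concentration regression of remaining activity; 100 μM cutoff.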

Danio rerio [2] = species: Danio rerio; experiment: Toxicity in zebrafish embryo up to 20 uM; format: organism-based; settings: in vivo
Danio rerio [3] = species: Danio rerio; experiment: Reduction of high glucose-induced dilation of hyaloid-retinal vessel in flk:EGFP transgenic zebrafish embryo at 10 uM treated for day 3 to 6 postfertilization measured on day 6 by stereomicroscopic analysis relative to control; format: functional; parameters: scale not given: the % may be the effect or the level left
Summary of the method: (§1)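 flk:EGFP embryos, five per well at 3 dpf in egg water with 130 mM glucose, exposed to compound 3–6 dpf. Fixed in 4% paraformaldehyde at 6 dpf, lenses with vessels isolated by 3% trypsin (0.2 M Tris-HCl pH 7.8) 80 min at 37 °C. Hyaloid vessel diameter near the optic disc measured three times per lens, 10 larvae per group, triplicate; mean ± SEM, ANOVA/Dunnett versus high-glucose group.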

Danio rerio [4] = species: Danio rerio; experiment: Reduction of high glucose-induced dilation of hyaloid-retinal vessels in flk:EGFP transgenic zebrafish embryo at 20 uM treated for day 3 to 6 postfertilization measured on day 6 by stereomicroscopic analysis relative to control; format: functional; parameters: scale not given: the % may be the effect or the level left; summary of the method: as §1

| Compound | IC50 [1] [µM] | Activity (Danio rerio [2]) | Activity (Danio rerio [3]) [%] | Activity (Danio rerio [4]) [%] |
| --- | --- | --- | --- | --- |
| COc1cc([C@H]2O[C@H](c3cc(OC)c(O)c(OC)c3)[C@@H](CO[C@@H]3O[C@@H](C)[C@H](O)[C@@H](O)[C@H]3O)[C@@H]2CO)cc(OC)c1O | > 100 | – | – | – |
| COc1cc(O)cc(-c2ccc(O)c(O)c2)c1 | 13.8 | Non-toxic | 95 | 99 |
| COc1cc([C@H]2O[C@H](c3cc(OC)c(O)c(OC)c3)[C@@H](CO)[C@@H]2CO)cc(OC)c1O [HUAZHONGILEXIN] | > 100 | – | – | – |
| COc1cc(O[C@@H]2O[C@H](CO)[C@@H](O)[C@H](O)[C@H]2O)cc(-c2ccc(O)c(O)c2)c1 | 5.6 | Non-toxic | – | – |
| O=C(O)CC1(CC(=O)O)CCCC1 | 28.7 | – | – | – |
| COc1cc(OC)cc(-c2ccc(O)c(O[C@@H]3O[C@H](CO)[C@@H](O)[C@H](O)[C@H]3O)c2)c1 | 3.8 | Non-toxic | – | – |
